Source: article PMC2232892 (The Journal of General Physiology, 2000)
Where two headings read alike, the source gives them in different places.

Tests used:
[1] = target: T1, T449Y Shaker channels (Drosophila melanogaster, UniProt P08510, DEL6-46/T449Y); details: ref Heginbotham and MacKinnon 1992; cited from earlier work
[2] = target: T2, Shaker B, ShB Δ6-46 (Drosophila melanogaster, UniProt P08510, DEL6-46); details: wild-type Shaker channels; ref Heginbotham and MacKinnon 1992; Newland et al. 1992; cited from earlier work
[3] = target: T2, Shaker B, ShB Δ6-46; assay type: cell-based; details: for Kd: read-out: apparent Kd for external TEA block
Procedure, shortened: (§1)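 Oocytes were defolliculated for 60–90 min with 2 mg/ml collagenase in Ca-free OR-2, injected with channel RNA, and held at 18°C in ND-96 with penicillin/streptomycin. Inside-out or outside-out macropatches were recorded 1–5 d later at 20–22°C, filtered at 5 kHz. External solution (mM): 5 KCl, 135 NMDG-Cl, 2 CaCl2, 2 MgCl2, 10 HEPES, pH 7.2. Internal solution: 110 KCl, 25 KOH, 10 EGTA, 10 HEPES, pH 7.2.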

[4] = target: T1, T449Y Shaker channels; assay type: cell-based
Procedure, shortened: as §1

[5] = system: RBK1 (rKv1.1) channels; details: ref Newland et al. 1992; cited from earlier work

Row | interaction parameter Q (external TEA antagonism of internal TEA block) ([3]; K+ solutions, 0-100 mM external TEA, Ko = 17 mM, 0 mV) | interaction parameter Q (external vs internal TEA) ([3]; Rb+ solutions) | Kd ([3]; 20 mM internal K+ and 50 mM internal Na+) [mM] | Kd ([3]; 50 mM internal K+ (data not shown)) [mM] | Kd ([3]; 115 mM internal Na+ (20 mM K+)) [mM] | interaction parameter Q (external vs internal TEA) ([4]; K+ solutions) | current blocked by 2 mM internal TEA ([4]; absence of external TEA) [%] | current blocked by 2 mM internal TEA ([4]; presence of 1 mM external TEA) [%] | apparent zδ (voltage dependence of block, Woodhull equation) ([3]; 0.25 mM external gallamine, wild-type channels) | interaction parameter Q (external gallamine antagonism of internal TEA block) ([3]; K+ solutions, several external gallamine concentrations) | block by 0.25 mM external gallamine compared with wild-type channels ([4]; same concentration as on wild-type, reduced voltage sensitivity) | SMILES | electrical distance of external block [1] | δ (electrical distance of external block) [2] | interaction parameter Q (external vs internal TEA) [5]
1 | 4.6 | 1 | 7.5 ± 0.85 | 17.6 ± 2.7 | 7.6 ± 1.2 | 5.2 | 77 ± 0.4 | 64 ± 7 |  |  |  | CC[N+](CC)(CC)CC [TEA, tetraethylammonium] | 0.04 | ~0.15 | 5.3
2 |  |  |  |  |  |  |  |  | 0.28 | 2 | considerably more effective | CC[N+](CC)(CC)CCOc1cccc(OCC[N+](CC)(CC)CC)c1OCC[N+](CC)(CC)CC [gallamine, Gallamine triethiode] |  |  | 
